Hits are enriched below; roughly 1.7% of the tested compounds scored in any of these assays.
IDE act: IDE (human) activation, cell-based; P14735; HEK cells, FAbeta-B cleavage, fluorescence polarization; 0% vehicle, 100% cell-free pure enzyme wells; activation, % at 5.96 µM; 340,000 tested, 0.073% active;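 active means activation above the mean of all tested compounds plus 3 SD, set per screening campaign, cut at about 17% in these data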
TPT1 inhibitor: blocks Candida albicans tRNA 2'-phosphotransferase; inhibition, % at 5 µM; AID 1962; 300,000 tested, 0.81% active; recombinant caTPT1, FP RNA substrate dephosphorylation;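 active means inhibition above the mean of all tested compounds plus 3 SD, set per screening campaign, cut at about 24% in these data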;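 further: plate controls were DMSO alone for no effect and ferristatin control at 100 nM for full effect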
HNF4A DNA FP: change in binding of human HNF4 alpha to DNA; HNF4a-FITC DNA binding, fluorescence polarization, 1 h; P41235; 360,000 tested, 0.3% active; activity change, % at 10 µM; in the data active means activity change above about 30%, passing the limit was not always enough
Rpn11 block: inhibitors of human proteasome Rpn11. O00487. human 26S proteasome, Ub4-pepOG fluorescence polarization; 20S core pre-blocked with epoxomicin. inhibition, % at 20 µM. 360,000 tested, 0.59% active. AID 588493;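 active means inhibition at 20 µM, scaled to each plate's controls, above about 33%, limit read from the data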
IDE inh: inhibitors of human insulin-degrading enzyme in cells | 320,000 tested, 0.41% active | inhibition, % at 5.59 µM | AID 434962 | P14735 | HEK cells, FAbetaB cleavage, fluorescence polarization;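 active means percent inhibition above the average of all tested compounds plus 3 SD, set per screening campaign, cut at about 16% in these data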;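 further: IDE supplied by intact live HEK cells; FP after avidin binding of uncleaved biotin substrate so inhibition keeps polarization high; 0% = DMSO wells and 100% = 60 µM reference IDE inhibitor Ii1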
CSN deneddyl inh: blocks human CSN-mediated cullin deneddylation; Purified CSN, SCF-Nedd8-OG deneddylation, fluorescence polarization; inhibition, % at 12.5 µM; 360,000 tested, 0.38% active;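 active means pattern-corrected inhibition above about 35%, with an unprinted fluorescence ratio check between 0.5 and 1.5, limit read from the data, passing the limit was not always enough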;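 further: 0% = enzyme with substrate and 100% = substrate without enzyme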
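Assay system: HEK293T-derived human Csn5 enzyme; quantity: 0.24 nM enzyme; medium: Tris/NaCl/DTT buffer, pH 7.5; also added: substrate SCFSkp2-Nedd8OG, 10 nM; doses: 12.5 µM compound; schedule: 90 min reaction at room temperature; signal: FP; read-out: % inhibition of substrate cleavage by Csn5; benchmarks: substrate-only high control, full reaction low control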
Rpn11 confirm: Rpn11 inhibition confirmation, single concentration; AID 602318; shares compounds with Rpn11 block; purified human 26S proteasome, Ub4-pepOG fluorescence polarization; proteasome pretreated with epoxomicin; inhibition, % at 20 µM; 1,900 tested, 29% active
MMP-2 counter: MMP-2 (human) inhibition counter-screen; shares compounds with Rpn11 block; recombinant MMP-2, FRET peptide cleavage fluorescence; inhibition, % at 20 µM; 1,900 tested, 4% active;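 further: human MMP-2 activated beforehand with APMA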
Thrombin inh: counter-screen for RPN11 inhibitors: inhibition of bovine thrombin; shares compounds with Rpn11 block; bovine thrombin cleavage of Ub4-pepOG, fluorescence polarization; inhibition, % at 20 µM; 1,900 tested, 13% active; AID 602333;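 active means mean inhibition at least 40% at 20 µM, or signal 3 deviations below plate average, so some actives read negative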;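 further: plate controls were thrombin with DMSO for no effect and buffer wells lacking thrombin for full effect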
Target sequence (P00735 whole entry, looked up): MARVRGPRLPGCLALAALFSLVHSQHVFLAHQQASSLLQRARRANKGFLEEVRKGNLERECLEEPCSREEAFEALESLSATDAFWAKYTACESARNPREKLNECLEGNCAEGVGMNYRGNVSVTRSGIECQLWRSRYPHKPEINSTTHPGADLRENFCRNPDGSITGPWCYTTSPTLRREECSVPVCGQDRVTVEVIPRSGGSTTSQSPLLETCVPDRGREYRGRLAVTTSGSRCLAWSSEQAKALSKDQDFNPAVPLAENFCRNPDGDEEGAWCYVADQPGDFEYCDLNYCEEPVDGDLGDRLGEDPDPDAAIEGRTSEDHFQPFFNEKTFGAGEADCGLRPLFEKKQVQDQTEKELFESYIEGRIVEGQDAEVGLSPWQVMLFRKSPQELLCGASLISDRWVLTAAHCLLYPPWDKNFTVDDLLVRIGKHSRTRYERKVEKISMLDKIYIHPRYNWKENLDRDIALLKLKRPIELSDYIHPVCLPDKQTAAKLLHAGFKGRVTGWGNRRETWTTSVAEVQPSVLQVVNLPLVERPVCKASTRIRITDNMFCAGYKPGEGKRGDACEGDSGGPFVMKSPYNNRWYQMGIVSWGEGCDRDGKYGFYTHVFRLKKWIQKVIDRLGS
Active calls of the source: *; x = no result shown. Unless noted, no stated cut-off is given here; in the data, active means inhibition above about 40%; inactive means the rest.

SMILES | IDE act | TPT1 inhibitor | HNF4A DNA FP | Rpn11 block | IDE inh | CSN deneddyl inh | Rpn11 confirm | MMP-2 counter | Thrombin inh
CO/N=C(/C(=O)N[C@@H]1C(=O)N2C(C(=O)O)=CCS[C@H]12)c1cnc(N)s1 | x | -1 | -78 | 64* | -4 | 21 | 85* | 37 | 15
Cc1noc(/C=C/c2ccco2)c1S(=O)(=O)N1CCC(C(=O)N(C)Cc2ccccc2)CC1 | 6 | 11 | -2 | 25 | 2 | 5 | x | x | x
CCNc1nc(Cl)nc(NCc2ccccc2)n1 | 3 | -1 | -4 | 68* | 12 | 0 | -22 | -30 | -22
COc1cccc(-c2cc3nc(NCc4ccccc4F)n(C)c(=O)c3s2)c1 | x | x | 0 | -12 | x | -3 | x | x | x
O=C(COc1ccc(F)cc1)NN1C(=O)CSC1=S | -8 | 2 | 36 | 67* | 2 | 24 | -10 | 21 | -13
COc1cc(/C=C2\SC(=O)N(CCNC(=O)c3sc4cc(F)ccc4c3Cl)C2=O)cc(OC)c1OC | 3 | -2 | 5 | 43* | 0 | 5 | -1 | -31 | -8
CC(=O)Nc1ccc(S(=O)(=O)Nc2nc3ccccc3nc2Nc2cccc(O)c2)cc1 | 0 | 3 | -1 | 0 | -1 | 2 | x | x | x
C=CCN1C(=O)/C(=C2/Sc3ccc(OC)cc3N2C)SC1=Nc1ccccc1 | 0 | -1 | 6 | 16 | 7 | 3 | x | x | x
CCOC(=O)C1=C(C)Nc2sc(C(=O)c3ccc(F)cc3)c(N)c2C1c1ccc(C(=O)OC)cc1 (stereo not given) | -2 | 5 | 3 | 38* | 13 | 6 | 11 | 32 | -11
COCCCn1cnnc1SCc1nc2sc(C(C)=O)c(C)c2c(=O)[nH]1 | 2 | 16 | 8 | 51* | 2 | 8 | 10 | -52 | 23
O=C(c1cccn(Cc2ccc(Cl)c(Cl)c2)c1=O)N1CCOCC1 | 5 | 0 | 70* | 102* | 3 | -2 | 1 | -16 | -5
Cc1ccc(NC(=O)CC[C@H]2O[C@@H](n3cnc4c(NC(=O)c5ccccc5)ncnc43)[C@H](O)[C@@H]2O)cc1C | x | x | 1 | -4 | x | -5 | x | x | x
CCn1nc(CC(=O)O)c2ccccc2c1=O | 2 | -5 | 22 | 47* | -3 | 1 | -1 | -33 | -12
O=C(CN(C(=O)c1csnn1)c1ccc2c(c1)OCCO2)NCc1ccc(F)cc1 | 5 | -4 | 16 | 48* | -5 | 0 | 6 | -6 | -1
O=C(Nc1ccccc1C(=O)OCC(=O)c1c[nH]c2ccccc12)c1ccco1 | 2 | 1 | 4 | 8 | 1 | 2 | x | x | x
Cc1cccc(-c2nc(Nc3cccc(O)c3)c3ccccc3n2)c1 | 0 | 6 | 21 | 60* | 2 | 1 | 19 | -28 | 12
S=C1NC[C@H](CC2CCCCC2)N1CCc1cccc2ccccc12 | -1 | 1 | -5 | 3 | -9 | 1 | x | x | x
COc1cc2c(cc1OC)C(Cc1ccc(O)c(Oc3ccc(C[C@H]4c5cc(OC)c(OC)cc5CCN4C)cc3)c1)N(C)CC2 (stereo not given in full) | x | x | x | x | 1 | x | x | x | x
CCC(C)N1CCN(S(=O)(=O)c2ccc3ccccc3c2)CC1 (stereo not given) | 4 | 0 | 1 | -5 | 6 | 3 | x | x | x
COc1cc(C(CC(=O)Nc2cc(C)ccn2)N2Cc3ccccc3C2=O)cc(OC)c1OC (stereo not given) | 0 | 0 | 4 | -2 | 7 | -2 | x | x | x
COC(=O)c1cn(Nc2ncc(C(F)(F)F)cc2Cl)c(=O)c2ccccc12 | 1 | 1 | 0 | -1 | -1 | 4 | x | x | x
COc1cc(NC(=O)c2ccc(Cl)cc2)c(Cl)cc1NC(=O)c1cccnc1 | 5 | -1 | 1 | -4 | 1 | 0 | x | x | x
CCOc1cc(/C=N/NC(=O)C(N)=O)cc(Br)c1O | 7 | -4 | 1 | -4 | -4 | 8 | x | x | x
CC(Cc1ccco1)NC(=O)c1cccc(S(=O)(=O)N(C)C)c1 (stereo not given) | 4 | -3 | 2 | -9 | 1 | 1 | x | x | x

Screening data as filed in PubChem BioAssay.
